Only some compounds are listed: those with a hit (about 1.1% of all), similar ones and a draw of the others.
FAS-TE inh – blocks the thioesterase domain of human fatty acid synthase | inhibition, % at 15 µM | actives 0.67% (n = 360,000) | recombinant FAS-TE, OMFH fluorogenic substrate, fluorescence endpoint;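 active means compounds whose normalised, plate-corrected inhibition of enzyme fluorescence in the single-dose primary screen is 50% or more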;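 further: 0% = DMSO with enzyme and 100% = substrate without enzyme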
SENP1 FRET inh – inhibitors of human SENP1 SUMO protease catalytic domain. Q9P0U3. recombinant SENP1 catalytic domain, CyPet-SUMO1-YPet FRET cleavage. inhibition, % at 10 µM. actives 0.21% (n = 360,000);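 active means inhibition at least 30% at 10 µM, raw YFP signal under a set limit, fluorescence ratio 0.5 to 1.5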;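 further: 0% = enzyme with DMSO and 100% = no enzyme wells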
Target sequence (Q9P0U3 419-644 limits assumed): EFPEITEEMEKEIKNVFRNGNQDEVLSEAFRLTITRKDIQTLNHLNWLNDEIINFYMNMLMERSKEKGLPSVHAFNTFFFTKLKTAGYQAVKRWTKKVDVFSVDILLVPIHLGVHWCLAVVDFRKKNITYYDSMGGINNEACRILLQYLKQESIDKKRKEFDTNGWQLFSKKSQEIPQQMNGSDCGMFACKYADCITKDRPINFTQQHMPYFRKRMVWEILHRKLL
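Material: hSENP1 catalytic domain, recombinant; medium: Tris pH 8 with BME, BSA, NP40 and catalase; compound: single concentration of 10 µM compound, 0.5% DMSO final; technique: FRET read of cyan and yellow fluorescence; timing: 50 min enzyme reaction, room temperature, light-protected; reagent: SFCypet-SUMO1-SFYpet substrate at 25 nM; control set: no-enzyme low, enzyme-DMSO high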
ABCB6 inh MLPCN – human ABCB6 transporter inhibition. Q9NP58. K562-ABCB6 porphyrin accumulation, flow cytometry, 1 h; stronger effect = lower value. fluorescence ratio to DMSO, % at 10 µM. actives 0.19% (n = 360,000). AID 602162;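 active means fluorescence ratio to DMSO below 75%, the collection mean minus 3 SD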;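 further: signal is porphyrin accumulated inside mitochondria; 100% equals median channel fluorescence of DMSO control wells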
hiPSC survival – enhancers of human iPSC single-cell survival | survival enhancement, % at 20 µM | hiPSC single-cell survival, ATPlite luminescence; 100% = ROCK inhibitor wells, 0% = DMSO | AID 602274 | actives 0.044% (n = 360,000); in the data active means survival enhancement above about 18%;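 further: cells exposed to compounds for 16 hours before the ATP read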
FAS-TE conf – FAS thioesterase (human) inhibition, confirmation | inhibition, % at 15 µM | AID 624325 | recombinant FAS-TE, OMFH fluorogenic substrate, fluorescence | shares compounds with FAS-TE inh | actives 45% (n = 2,300);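 active means compounds inhibiting the enzyme by at least 50% at 15 µM in any one of the replicates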;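 further: 0% = enzyme with DMSO only and 100% = wells lacking enzyme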
An asterisk follows results filed as active; x = not tested or not shown.

SMILES	FAS-TE inh	SENP1 FRET inh	ABCB6 inh MLPCN	hiPSC survival	FAS-TE conf
C=C1C(=O)OC2CCN3CC=C(COC(=O)C(C)(O)C4(CO4)C1C)C23 (stereo not drawn)	-1	1	107	0	x
Cc1cccc(C)c1-n1nnnc1C(c1cc2ccccc2o1)N1CCC(n2c(=O)[nH]c3ccccc32)CC1 (stereo not drawn)	81*	2	85	0	-2
O=c1[nH]c(=S)[nH]c(O)c1N=Nc1ccc2c(c1)OCCO2	-2	36*	102	-1	x
CCOC(=O)[C@]12Cc3cc(Cl)ccc3[C@H]1N(C)C(=O)c1ccccc12	0	-2	103	0	x
CC(C)(C)n1nnnc1C(c1ccnc2ccccc12)N1CCC2(CC1)C(=O)NCN2c1ccccc1 (stereo not drawn)	-3	1	96	0	x
N=C1c2ccccc2CN1c1cccc([N+](=O)[O-])c1	-6	1	99	1	x
O=C(Nc1ccc(F)cc1)N1Cc2ccccc2-n2nncc2C1	-1	1	97	4	x
CN(C(=O)Oc1cccc2ccccc12)C1C=CCC1 (stereo not drawn)	7	4	96	2	x
CCC(=O)c1cn(Cc2ccccc2)c2ccccc12	12	1	97	-1	x
CCc1ccccc1N1C(=O)/C(=C/c2ccc(N3CCN(C)CC3)o2)C(=O)NC1=S	-8	43*	105	2	x
O=C1NCN(c2ccccc2)C12CCN(C(c1ccccc1)c1nnnn1-c1ccc3c(c1)OCCO3)CC2 (stereo not drawn)	20	1	104	4	x
O=c1[nH]c(=S)n(-c2ccccc2F)c(O)c1C=Nc1ccc(N2CCOCC2)cc1	-31	67*	102	-3	x
CCOC(=O)[C@]12Cc3cc(Cl)ccc3[C@H]1N(CC(=O)OC)C(=O)c1ccccc12	55*	-5	101	-1	28
O=[N+]([O-])NC1=NCCN1Cc1ccc(Cl)nc1	0	1	102	-2	x
CCOc1ccc(C(C)=O)cc1Cc1c(O)[nH]c(=S)[nH]c1=O	-2	-1	102	-1	x
Cc1cccc(C)c1-n1nnnc1C(c1ccccc1)N1CCC2(CC1)C(=O)NCN2c1ccccc1 (stereo not drawn)	39	0	95	4	x
O=c1[nH]c2ccccc2n1C1CCN(C(c2ccccc2OC(F)(F)F)c2nnnn2-c2ccc3c(c2)OCCO3)CC1 (stereo not drawn)	83*	2	90	0	19
O=c1[nH]c(O)c(N=Nc2ccc3c(c2)OCCO3)c(=O)[nH]1	-2	39*	104	-3	x
COc1ccc(C(c2nnnn2-c2c(C)cccc2C)N2CCC3(CC2)C(=O)NCN3c2ccccc2)cc1 (stereo not drawn)	50*	3	92	0	27
O=C1C=C2c3ccccc3CC(C(=O)O)C2CC1 (stereo not drawn)	-4	2	97	0	x
Cc1cc(=O)oc2cc(OCC(=O)N3CCN(C(C)c4ccccc4)CC3)c(Cl)cc12 (stereo not drawn)	60*	-78	91	0	67*
CCOC(=O)[C@]12Cc3cc(OC)ccc3[C@H]1N(C1CCCCC1)C(=O)c1ccccc12	77*	1	98	-1	72*
C=C1C(=O)OC2CC3(C)OC3C3OC3C3=CC(OC3=O)C12 (stereo not drawn)	8	-3	36*	1	x
O=c1[nH]c2ccccc2n1C1CCN(C(c2cccs2)c2nnnn2-c2ccc3c(c2)OCCO3)CC1 (stereo not drawn)	63*	0	89	3	15
COc1ccccc1CNCCc1cccc(Cl)c1	-8	1	93	1	x
SMILES	FAS-TE inh	SENP1 FRET inh	ABCB6 inh MLPCN	hiPSC survival	FAS-TE conf
CCCCCN1C(=O)c2cc(OC)ccc2[C@@]2(C(=O)OCC)Cc3cc(Cl)ccc3[C@@H]12	85*	0	101	-2	11
Cc1ccccc1-c1ccc2c(c1)C1c3c(-c4ccccc4)nnn3-c3ccccc3C(=O)N1CC2 (stereo not drawn)	79*	3	93	-1	13
CC[N+](CC)(CC#CCO)CC#Cc1ccccc1	-3	2	102	3	x
NCCNc1ccc([N+](=O)[O-])c2cccnc12	-3	-18	92	-1	x
COc1ccc(C(c2nnnn2-c2c(C)cccc2C)N2CCC(n3c(=O)[nH]c4ccccc43)CC2)cc1 (stereo not drawn)	62*	-1	97	-2	35*
CCOC(=O)[C@]12Cc3cc4ccccc4cc3[C@H]1N(Cc1ccccc1)C(=O)c1ccccc12	61*	2	96	-1	13
Cn1ncnc2c(=O)n(C)c(=O)nc1-2	11	38*	112	-5	x
O=c1cccc2n1C[C@@H]1C[C@@H]2CN(CC(O)c2ccc([N+](=O)[O-])cc2)C1 (stereo partly drawn)	-4	1	103	0	x
CC(C)n1c(=O)c(C=Nc2cccc([N+](=O)[O-])c2)c(O)n(CCc2ccccc2)c1=O	57*	-1	101	1	18
O=C1c2ccccc2-n2nncc2C2c3cc(Br)ccc3CCN12 (stereo not drawn)	-2	-4	100	1	x
O=C(N/N=C/c1c(O)n(C2CCCCC2)c(=S)[nH]c1=O)c1ccccc1	18	-21	12*	-1	x
COc1ccc(-n2nnnc2C(c2cccc(OC)c2OC)N2CCC(n3c(=O)[nH]c4ccccc43)CC2)cc1 (stereo not drawn)	31	2	100	2	x
CC1C(=O)CC2(C(C)C)CC12 (stereo not drawn)	-3	0	106	3	x
O=C(N/N=C/c1c(O)n(C2CCCCC2)c(=S)[nH]c1=O)c1ccccc1O	55*	-23	111	0	42*
COc1ccc(-n2nnnc2C(c2cccc3ccccc23)N2CCC3(CC2)C(=O)NCN3c2ccccc2)cc1 (stereo not drawn)	84*	0	95	1	16
O=C1NCN(c2ccccc2)C12CCN(C(c1cccc3ccccc13)c1nnnn1-c1ccc3c(c1)OCCO3)CC2 (stereo not drawn)	88*	1	98	1	8

Screening results (PubChem)
